{
  "source": "PubChem BioAssay AID1617",
  "about": "(Sanford-Burnham Center for Chemical Genomics, 2009)",
  "system": "human plasma protein binding, RED dialysis, LC/MS/MS",
  "experiment": "human plasma protein binding, late-stage follow-up, ADME assay, biochemical, rapid equilibrium dialysis, LC/MS/MS (AID 1617)",
  "settings": "stronger effect = higher value",
  "procedure,_shortened": "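Material: Compound-spiked plasma dialysed against buffer by equilibrium dialysis. Times: 4 h dialysis, 37 °C, shaken. Read-out: percent bound, 100 minus free percentage from buffer-to-plasma concentration ratio. Compound dosing: two single doses, 1 and 10 µM final, 0.1% DMSO. Medium: Isotonic PBS pH 7.4 as dialysis buffer. Detection: LC/MS/MS of both chamber aliquots.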",
  "note": "The source made the active and inactive calls.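 Rule for the calls: active = compound at least 90% bound to plasma protein at 1 µM; inactive = the rest.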",
  "data": [
    {"smiles": "Cc1cc(OCC(=O)Nc2ncn[nH]2)ccc1Cl", "values": [
      {"measurement": "plasma protein bound", "setting": "at 1 µM", "result": "27.9% (inactive)"},
      {"measurement": "plasma protein bound", "setting": "percent bound, at 10 µM", "result": 16.8, "unit": "%"}
    ]}
  ]
}
